Assay outcomes as filed in PubChem BioAssay.
A selection: hits, their analogues and other compounds. The true share with any hit is near 29%.
Ecoli tolC = growth inhibitors of E. coli tolC mutant, primary screen, strain BW25113 ΔtolC::kan, 384-well; OD615; growth inhibition, % at 10 µM (by protocol); actives 2.2% (n = 65,000);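 active means growth inhibition at or above a cutoff equal to the mean over every tested compound plus 3 SD, cut at about 60% in these data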;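 further: growth measured after 20 h incubation at 37 °C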
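Test system: E. coli BW25113 ΔtolC::kan bacteria; incubation: 37 °C, 20 h exposure; medium: LB broth supplemented with 50 µg/mL kanamycin; read-out basis: percent growth inhibition; signal: A615 absorbance measurement; compound: 10 µM final, single dose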
E coli WT exp = growth inhibitors of wild-type E. coli, primary screen, strain BW25113, expanded library, OD600. AID 710, 2007. growth inhibition, % at 100 µM. OD600 absorbance. actives 0.15% (n = 98,000);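 active means growth inhibition above about 50% at one test dose, limit read from the data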;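 further: growth measured after 20 h incubation at 37 °C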
CYP2C9 inhib = blockers of cytochrome P450 2C9 activity – biochemical, luminescence, ADME assay, primary screen; CYP2C9 Supersomes, luciferin-H conversion; AID 777, 2007; actives 20% (n = 96,000); P11712; inhibition, % at 5 µM;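 active means blocking of liver enzyme CYP2C9 beyond about 50% at 5 µM, limit read from the data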
CYP2C19 act = human CYP2C19 activators, primary screen, biochemical, luminescence; recombinant CYP2C19, luciferin-H EGE luminescence; active compounds read high; 0 = fully inhibited enzyme, 1 = untreated enzyme; AID 1025, 2008; 96,000 tested, under 10 active; activation factor at 5 µM;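 active means activation factor of at least 2 at 5 µM in the primary screen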;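 further: 0 = wells with 2.5 mM tranylcypromine and 1 = vehicle-only wells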
Target sequence (P33261 whole entry, looked up): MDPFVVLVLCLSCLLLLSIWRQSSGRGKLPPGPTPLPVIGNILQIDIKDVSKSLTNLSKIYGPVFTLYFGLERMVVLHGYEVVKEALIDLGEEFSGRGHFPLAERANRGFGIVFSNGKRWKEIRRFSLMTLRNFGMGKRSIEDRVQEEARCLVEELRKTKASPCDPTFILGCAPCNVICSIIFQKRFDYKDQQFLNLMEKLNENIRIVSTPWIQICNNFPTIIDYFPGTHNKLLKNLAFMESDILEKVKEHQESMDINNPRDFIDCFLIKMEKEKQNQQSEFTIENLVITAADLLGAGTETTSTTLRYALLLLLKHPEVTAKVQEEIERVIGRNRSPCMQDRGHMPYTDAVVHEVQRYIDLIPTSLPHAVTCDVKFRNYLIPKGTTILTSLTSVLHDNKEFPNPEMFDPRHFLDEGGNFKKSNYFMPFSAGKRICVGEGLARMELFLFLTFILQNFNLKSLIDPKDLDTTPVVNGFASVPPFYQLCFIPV
CYP2C19 inhib = blockers of cytochrome P450 2C19 activity – biochemical, luminescence, ADME assay, primary screen | AID 778, 2007 | inhibition, % at 5 µM | P33261 | CYP2C19 Supersomes, luciferin-H EGE luminescence, 30 min | actives 21% (n = 96,000);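 active means CYP2C19 inhibition above a set limit at 5 µM in the primary screen, cut at about 50% in these data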;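 further: plate controls were negative control wells for no effect and 2.5 mM tranylcypromine positive control for full effect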
CYP2C9 act = human CYP2C9 activators, primary screen, biochemical, luminescence. Cytochrome P450 2C9 (Homo sapiens), P11712. recombinant CYP2C9, luciferin-H conversion; active compounds read high; factor 1 = untreated enzyme, 0 = blocked. activation factor at 5 µM. actives 1.4% (n = 96,000). AID 1024, 2008;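 active means activation factor of 2 or more for CYP2C9 at a 5 µM dose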;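 further: 0 = sulfaphenazole-blocked wells and 1 = vehicle-only wells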
* marks the source's active call; other numbers are inactive results; . = no result shown.

SMILES	Ecoli tolC	E coli WT exp	CYP2C9 inhib	CYP2C19 act	CYP2C19 inhib	CYP2C9 act
CC(C)(C)OC(=O)N1CCCC1C(=O)NC(Cc1ccccc1)C(=O)O (stereo not given)	-21	-1	-30	1.2	-20	1.3
COc1ccc2nc(C)cc(N3CCOCC3)c2c1	-18	-2	26	0.9	13	0.7
Cc1cc(C)n(-c2nc3ccccc3c(=O)n2OC2CCCCC2)n1	12	8	52*	0.3	68*	0.5
C/C(Cn1nnc([N+](=O)[O-])n1)=N\NC(=O)c1ccccc1	.	16	-10	0.9	12	1.1
CCc1ccccc1NC(=O)CSc1nc2c(c(-c3ccco3)c1C#N)CCCC2	16	-16	34	0.1	88*	0.7
N#CCCN1CCN(S(=O)(=O)c2ccc(S(=O)(=O)N3CCCCCC3)cc2)CC1	15	-8	21	1.1	-10	0.8
CCOc1cc(S(=O)(=O)N(CC)CC)c(OCC)cc1-n1cnnn1	.	12	30	0.9	11	0.7
COc1ccc(CCN(Cc2cc3cc(C)cc(C)c3nc2Cl)C(=O)C2CC2)cc1	.	-20	39	0.6	37	0.6
CCOc1ccc(S(=O)(=O)NCCN2CCOCC2)c2ccccc12	1	13	-24	0.2	76*	1.2
COc1ccccc1CNC(=O)COC(=O)c1cnccn1	-26	4	4	0.3	67*	1
CC1(C)NC(=O)NC2(C)NC(=O)NC(C)(C)C12 (stereo not given)	-19	-6	-16	1.1	-12	1.2
Cc1ccc2nc3c(cc2c1)c(NC(=O)c1cccnc1)nn3C	-8	3	58*	0.6	40	0.4
O=C(Cn1cnc2c(oc3ccccc32)c1=O)NCC1CCCO1 (stereo not given)	-15	2	17	1	-2	0.8
CCCn1nnnc1SCC(=O)N(C(C)C)C(C)C	-15	3	-1	0.3	72*	1
O=C1CNC(=O)/C1=C\N1CCN(C(c2ccccc2)c2ccccc2)CC1	-9	9	10	1	-2	0.9
CCCN(CCC)c1nc(N)nc(-c2cc(Cl)ccc2OC)n1	.	-12	16	0.4	58*	0.8
CC1=CC(=C2C(=O)c3ccccc3C2=O)C=C(C)N1Cc1ccco1	19	-2	68*	0.5	51*	0.3
CC(=O)N1CCN(Cc2nc3cc(NC(=O)c4ccccc4C)ccc3n2C)CC1	.	1	3	0.9	7	1
Cc1nc(-c2cccc(S(=O)(=O)N3CC(C)CC(C)C3)c2)cs1 (stereo not given)	.	11	-8	1.1	-8	1.1
COc1cccc(Nc2nnc(SCc3cc([N+](=O)[O-])cc4c3OCOC4)s2)c1	.	-4	12	0.2	82*	0.9
Cc1ccc(-c2nn(C)c(=O)c3ccccc23)cc1S(=O)(=O)NCCO	1	-1	12	0.8	19	0.9
COc1cc(-c2nnc(SCC(=O)/C(C#N)=C(\C)N)o2)cc(OC)c1OC	.	2	41	0.8	24	0.6
COC(=O)C1=C(C)NC2=C(C(=O)CCC2)C1c1cn(Cc2ccc(Br)cc2)nc1-c1ccccc1 (stereo not given)	.	-9	86*	0.5	48	0.1
CCOc1ccc(N2C(=O)CC(N3CCC(NC(=O)Nc4ccccc4)CC3)C2=O)cc1 (stereo not given)	-12	-3	59*	0.1	90*	0.4
Cc1cccc(NC(=O)c2ccc(-n3ccnc3)nc2)c1	.	10	98*	0	100*	0
SMILES	Ecoli tolC	E coli WT exp	CYP2C9 inhib	CYP2C19 act	CYP2C19 inhib	CYP2C9 act
CSc1nc(N2CCOCC2)c2c(c1C#N)CCCCC2	29	-13	79*	0.5	47	0.2
COc1ccc(-c2nc(CC(=O)O)cs2)cc1	.	-14	-4	1.1	-15	1
CCOC(=O)c1c(-c2cccs2)csc1NC(=O)CN1CC(C)OC(C)C1 (stereo not given)	68*	-15	69*	0.7	32	0.3
Cc1ccc(NC(=O)CCC(=O)NNC(=O)c2ccco2)cc1C	.	6	-2	1	2	1
O=C1CCCN1CCC1CCN(C2CC(=O)N(c3ccc(Cl)cc3)C2=O)CC1 (stereo not given)	3	1	-30	1.2	-18	1.3
O=C1NCCCC1C(=O)N1CCN(C(c2ccccc2)c2ccccc2)CC1 (stereo not given)	-1	.	2	1	-5	1
Cc1ccc(C)c(N2CCN(CC3CC=CCC3)CC2)c1 (stereo not given)	.	6	6	0.9	11	0.9
CCOc1ccc2ccccc2c1C(=O)N1CCN(c2ccccc2)CC1	9	-12	88*	0.1	93*	0.1
CC1=CCC2C(=O)N(c3ccc4ccccc4n3)C(=O)C2C1 (stereo not given)	-19	0	31	0.4	62*	0.7
Cc1ccc(S(=O)(=O)N2CCC(C(=O)NNS(=O)(=O)c3ccc(Cl)cc3)CC2)cc1	.	9	-28	0.9	8	1.3
S=C(NCc1ccco1)N1CCN(C(c2ccccc2)c2ccccc2)CC1	.	-22	72*	0.7	35	0.3
CC(C)(C)C(=O)C(Oc1cccc2nonc12)n1cncn1 (stereo not given)	-7	-2	-3	0.9	12	1
CCOC(=O)c1cnc(SCC(=O)Nc2ccccc2N2CCOCC2)nc1N	-13	.	.	.	.	.
CCOC(=O)N1CCN(C(=O)CN(Cc2ccc(Cl)cc2)S(=O)(=O)c2ccc(C)cc2)CC1	.	-13	90*	0	96*	0.1
CCN(CC)S(=O)(=O)c1cc(Br)ccc1OC	-7	-1	-149	0	98*	2.5*
O=C(CN(c1ccccc1)S(=O)(=O)c1ccc(F)cc1)N1CCCCCC1	14	4	7	0.9	10	0.9
COc1ccc(-c2nnnn2C)cc1S(=O)(=O)NCCc1ccccc1	-10	.	.	.	.	.
CCOC(=O)/C=C1\Nc2ccccc2SC1=O	8	-3	49	0.6	44	0.5
CC(NC(=O)c1cc(-c2ccc(Br)cc2)on1)c1ccccc1 (stereo not given)	3	-1	19	1	4	0.8
O=C(CN(Cc1ccco1)S(=O)(=O)c1cccs1)Nc1ccccc1C(F)(F)F	16	8	79*	0.1	90*	0.2
Cc1nn(C)c(C)c1S(=O)(=O)N1CCCC(C(=O)NCC2COc3ccccc3O2)C1 (stereo not given)	0	-2	-35	1	4	1.3
CSCC[C@H](NC(=O)OC(C)(C)C)c1nnc(SCc2ccccc2)o1	20	2	60*	0.2	79*	0.4
CCC(=O)NCCC(c1ccco1)c1ccccc1OC (stereo not given)	.	-10	.	.	.	.
